“And” between values parts separate entries of the source, which are not always exact repeats. Equal values may be shown once. The source made the active and inactive calls.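 Rule for the calls: active = signal drops and an active concentration is fitted at or below ten times the top valid dose of that sample; inconclusive = flat fit between -70 and -30%, or poor fit quality; inactive = the rest.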

Test system in one assay: not listed separately
Briefly: reduction of constitutive QS bioluminescence – strain BB721, dry powder, set 2, counter-screen for LuxS inhibitor project, dose response (AID 493096). Particulars: Vibrio harveyi BB721 quorum sensing luminescence, 9 h; at 16 µM (top of the series). In outline: (§1)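 Buffer or medium – AB medium · System – Vibrio harveyi BB721, strain with quorum sensing constitutively on · Quantity – culture at initial OD600 0.0005 · Schedule – compound exposure of 9 h at 30 °C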
In the case of `CCc1ccc(C(=O)Nc2ccc(Br)cn2)cc1`, the activity change, negative = inhibition was -2.33% (inactive).

The subject of a further assay is Vibrio harveyi BB721 quorum sensing luminescence, 9 h. The description is as above.
Conditions: not given
In outline:
as §1
As for `COc1cc(NC(=O)CN2C(=O)NC(c3ccccc3)(c3ccccc3)C2=O)cc(OC)c1`, the concentration at half-maximal activity (AC50) is 0.769 µM and 1.14 µM.

On to `O=C1C=C/C(=C/Br)O1`, for which the concentration at half-maximal activity (AC50) is 6.86 µM. The same measure, in the same setting: the result for `CCc1ccc(S(=O)(=O)Nc2ccc(Br)cn2)cc1` reads 14.8 µM; that for `Cc1cccc(NS(=O)(=O)c2ccc(Oc3ccccc3)cc2)n1`, 11.1 µM and 15.4 µM; that for `Cc1cccc(NC(=O)c2ccc(Oc3ccccc3)cc2)n1`, 14.9 µM.

Source of the values: PubChem BioAssay AID493096 (Broad Institute, 2011).
